Statin myotox sup = suppressors of statin myotoxicity in C2C12 myotubes, primary screen, cell-based, single point, plate reader; C2C12 myotubes + simvastatin, ATP luminescence, 48 h; scaled: DMSO 0, geranylgeraniol control 100; rescue of ATP level, % at 7.49 µM; 330,000 tested, 0.78% active;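 active = mean ATP rescue above about 67%, or every replicate alone reaching that limit, limit read from the data, passing the limit was not always enough; inconclusive = no clear call, values can overlap the other calls; inactive = mean under the limit and some replicate under it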;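 also: myotubes were challenged with 10 µM simvastatin during compound exposure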
E-sel inducer = E-selectin induction in HUVECs, primary screen, imaging, HUVEC, immunofluorescence imaging, single point; 260,000 tested, 0.37% active; activation, % at 7.58 µM; normalized: neutral wells 0, TNF-alpha wells 100; AID 686992, 2013; P16581;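 active = mean E-selectin-positive cell signal at least 10% of the positive control, reached in at least 60% of replicates, without over 20% cell loss; inconclusive = no rule given, readout overlaps actives, possibly toxicity-flagged; inactive = the rest, including those meeting only one limit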
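Read-out basis: % PE-positive cells; Test system: HUVEC primary endothelial cells; Technique: immunofluorescence imaging; Dosing: single-point compound dose.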
DENV2 CPE = inhibitors of DENV2 cytopathic effect, primary screen, cell-based, plate reader, single concentration; DENV2-infected cells, cytopathic effect rescue; 350,000 tested, 1.7% active; CPE inhibition, % at 9.99 µM; AID 651640, 2012; in the data active = CPE inhibition above about 20%, passing the limit was not always enough; inconclusive = no clear call, values can overlap the other calls; tested in BHK-21 cells
A number is an active result; – = inactive; ? = inconclusive; · = not tested or not shown. Sampled rows, rich in hits. Any-hit rate of the full collection: about 2.2%.

SMILES	Statin myotox sup	E-sel inducer	DENV2 CPE
Cc1ccc(CNC(=O)OC2CC3CC2[C@H]2CCCCN2C3=O)cc1 (some centres undefined)	·	–	–
C[C@@H]1CN([C@@H](C)CO)C(=O)Cc2cc(NS(=O)(=O)c3ccccc3)ccc2O[C@H]1CN(C)Cc1ccc(C(F)(F)F)cc1	–	–	–
COc1ccc(S(=O)(=O)Nc2ccc3c(c2)C(=O)N([C@@H](C)CO)C[C@@H](C)[C@@H](CN(C)Cc2ccc(C(=O)O)cc2)OCCCC[C@@H](C)O3)cc1	·	–	–
C[C@@H]1CCn2cc(nn2)COC[C@@H](c2ccccc2)NC1=O	·	–	·
Cc1ccc(NC(=S)NCCSc2ccc(Cl)cc2)cc1	·	–	–
C/C=C/c1ccc([C@H]2[C@@H](CO)N3CCCCN(S(=O)(=O)c4ccccc4)C[C@@H]23)cc1	·	–	115
C[C@H]1CN([C@@H](C)CO)S(=O)(=O)c2ccc(Br)cc2O[C@@H]1CN(C)S(=O)(=O)c1ccc(F)cc1	88	–	–
O=C(C[C@H]1C[C@@H]2c3cc(NC(=O)c4cccnc4)ccc3O[C@@H]2[C@@H](CO)O1)NCc1ccccn1	–	–	–
C/C=C/c1ccc([C@@H]2[C@@H](CNC(C)=O)N(C(=O)Cc3cccnc3)[C@H]2CO)cc1	–	–	–
CO[C@H]1CN(C)C(=O)c2cc(NS(=O)(=O)c3ccc(Cl)cc3)ccc2OC[C@@H](C)NC[C@@H]1C	–	–	–
O=C(c1cncc(Br)c1)N1CCN(S(=O)(=O)c2ccccc2)CC1	–	·	–
CCC(=O)N(C)C[C@@H]1Oc2cc(C3=CCCCC3)ccc2S(=O)(=O)N([C@H](C)CO)C[C@H]1C	–	–	·
C[C@H](CO)N1C[C@H](C)[C@@H](CN(C)Cc2ccc(C(F)(F)F)cc2)Oc2ccc(NS(=O)(=O)c3ccc(Cl)cc3)cc2CC1=O	112	–	–
COc1ccc(CN(C)C[C@H]2Oc3c(NS(C)(=O)=O)cccc3C(=O)N([C@@H](C)CO)C[C@H]2C)cc1	–	–	–
C[C@@H]1CN([C@@H](C)CO)C(=O)c2cccc(NS(=O)(=O)c3ccccc3)c2O[C@@H]1CN(C)CC1CCCCC1	–	–	24
CC(C)NC(=O)N(C)C[C@@H]1Oc2c(NS(=O)(=O)c3cccs3)cccc2C(=O)N([C@@H](C)CO)C[C@@H]1C	·	–	·
C[C@H]1CN([C@@H](C)CO)C(=O)c2cccc(NS(C)(=O)=O)c2O[C@H]1CN(C)Cc1ccncc1	–	–	–
C[C@@H]1CN([C@H](C)CO)C(=O)Cc2cc(NS(=O)(=O)c3ccccc3)ccc2O[C@@H]1CN(C)Cc1ccc(Cl)c(Cl)c1	–	–	–
COc1ccc(NC(=O)N(C)C[C@@H]2OCCCC[C@H](C)Oc3ccc(NS(C)(=O)=O)cc3C(=O)N([C@H](C)CO)C[C@@H]2C)cc1	·	–	–
C=CCOc1ccc(/C(CC)=N/O)cc1OC	117.4	·	·
COC(=O)CCC(=O)Nc1sc(C)c(C)c1C(N)=O	111	·	·
CC(C)CC#Cc1ccc2c(c1)O[C@H](CN(C)C(=O)Cc1ccccn1)[C@@H](C)CN([C@@H](C)CO)S2(=O)=O	–	–	–
COc1ccc(CCNC(=O)CCCCC(=O)NCCc2ccc(OC)cc2)cc1	–	·	–
O=C(N[C@@H]1C=C[C@@H](CC(=O)N2CCOCC2)O[C@H]1CO)c1cccc(F)c1	–	–	–
COc1ccc2c3c(n(C)c2c1)[C@H](CO)N(Cc1nccs1)CC31CCN(C(C)=O)CC1	·	–	27.0
SMILES	Statin myotox sup	E-sel inducer	DENV2 CPE
C[C@H]1CN([C@@H](C)CO)C(=O)c2cc(NC(=O)c3ccncc3)ccc2O[C@H]1CN(C)S(C)(=O)=O	–	–	–
CNC[C@@H]1Oc2ccc(NC(=O)CCCN(C)C)cc2C(=O)N([C@@H](C)CO)C[C@H]1C	–	–	–
CCCC1(CCC)NC(=O)N(CC(=O)N2CCN(C(=O)c3ccco3)CC2)C1=O	98	·	·
COc1ccccc1C(=O)NC(C(=O)NCCc1nc2ccccc2[nH]1)=C(C)C	–	–	–
O=C(NCc1ccccc1)C1=C[C@H](C2CCCCC2)C[C@H](OCc2ccc(CO)cc2)O1	–	–	–
NNC(=O)c1nn(-c2ccc(Cl)cc2)cc1O	113.5	–	–
C[C@@H]1CCCCO[C@H](CN(C)C(=O)NC2CCCCC2)[C@H](C)CN([C@@H](C)CO)C(=O)c2cc(NC(=O)Nc3ccc(C(F)(F)F)cc3)ccc2O1	·	–	64
NCC[C@@H]1CC[C@H](NC(=O)NC2CCCCC2)[C@H](CO)O1	–	–	–
COc1cccc(CN(C)C[C@H]2OCc3ccccc3-c3ccccc3C(=O)N([C@H](C)CO)C[C@@H]2C)c1	–	–	–
COc1cc(C)c(S(=O)(=O)n2ccc(C)n2)cc1C	113	·	·
COc1cc2c(cc1OC)C(c1cc(OC)c(OC)c(OC)c1)NCC2 (centres undefined)	113	–	·

From PubChem
